Measured values published in ChEMBL document CHEMBL1914330 (Eur J Med Chem, 2011).
Activity calls are given as the source filed them. No cut-off for these calls is given here.

What was measured:
HeLa [1] = assay: Induction of cell cycle arrest at G2/M phase in human HeLa cells assessed as decrease in Cdc25C expression at 0.25 to 5 uM after 24 hrs by Western blot analysis; format: functional, cell-based
In short: (§1)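 HeLa cells treated for 24 or 48 h were washed in cold PBS and lysed on ice for 30 min. Lysates were cleared at 15,000 × g, run on SDS-PAGE and blotted. Membranes were probed 2 h at room temperature with antibodies to the target protein, then peroxidase secondary and ECL. Blots were reprobed for β-actin as loading control.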

HeLa [2] = assay: Induction of apoptosis in human HeLa cells assessed as PARP cleavage at 0.25 to 5 uM by Western blot analysis; format: functional, cell-based; settings: TDE = time-dependent effect; in short: as §1
A549 [3] = assay: Ratio of IC50 for taxol-resistant human A549-T12 cells to IC50 for human A549 cells; format: functional
[4] = Inhibition of bovine brain tubulin polymerization after 20 mins by turbidimetry; design: species or system Bos taurus
In short: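 Purified bovine brain tubulin at 10 µM was preincubated with compound in glutamate buffer at 30 °C, then cooled to 0 °C and GTP added. Samples were warmed to 30 °C in a recording spectrophotometer and assembly followed by turbidity.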

CCRF-CEM [5] = assay: Antiproliferative activity against human CEM cells after 72 hrs by MTT assay; format: functional, cell-based
In short: (§2)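 Cells seeded at 8 × 10³ per well in complete medium and exposed to a range of compound concentrations at 37 °C for 72 h. Viability read by MTT test. IC50 taken as the concentration inhibiting proliferation by 50%.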

[6] = Antiproliferative activity against human taxol-resistant A549-T12 cells after 72 hrs by MTT assay; format: functional, cell-based; settings: A549, 72 h; in short: as §2
HeLa [7] = assay: Cell cycle arrest in human HeLa cells at G2/M phase after 24 hrs by propidium iodide staining-based flow cytometry; format: functional
In short: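 HeLa cells treated for 24 h over 0.06–0.5 µM. Cells fixed in ice-cold 70% ethanol, lysed with buffer containing RNase A and 0.1% Triton X-100, and stained with PI. DNA content read by flow cytometry, including the sub-G1 fraction. Mean ± SEM of three independent experiments.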

Mus musculus = assay: Toxicity in BALB/c nude mouse xenografted with human HT-29 cells assessed as organism mortality at 100 mg/kg, ip administered 3 times per week for 1 week measured on day 19; format: organism-based; design: dose 100 mg/kg, route intraperitoneal; settings: in vivo, 168 h
In short: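 HT-29 cells in log phase, suspended at 1 × 10⁷ cells/mL in serum-free RPMI 1640, 0.2 mL injected subcutaneously into the back of nude mice. At about 300 mm³, mice were randomised to vehicle or treatment groups (six per group). The compound was given in DMSO by i.p. injection at 0.01 mL/g body weight. Body weight was recorded on set days; mice were euthanised after 23 days.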

FM3A = assay: Antiproliferative activity against mouse FM3A cells after 2 days by coulter counter analysis; format: functional, cell-based; settings: 48 h
HeLa [8] = assay: Induction of cell cycle arrest at G2/M phase in human HeLa cells assessed as increase in cyclin B1 expression at 0.25 to 5 uM after 24 hrs by Western blot analysis; format: functional, cell-based; in short: as §1
HeLa [9] = assay: Induction of cell cycle arrest at G2/M phase in human HeLa cells assessed as partial recovery in Cdc2 phosphorylation at Tyr15 at 0.25 to 5 uM after 48 hrs by Western blot analysis; format: functional, cell-based; in short: as §1
A549 [10] = assay: Antiproliferative activity against human A549 cells after 72 hrs by MTT assay; format: functional, cell-based; settings: A549, 72 h; in short: as §2
LoVo [11] = assay: Ratio of IC50 for doxorubicin-resistant human LoVo cells to IC50 for human LoVo cells; format: functional
[12] = Antiproliferative activity against human vinblastine-resistant CEM/VBL100 cells after 72 hrs by MTT assay; format: functional, cell-based; settings: CEM/VBL100, 72 h; in short: as §2
HeLa [13] = assay: Induction of apoptosis in human HeLa cells assessed as accumulation of necrotic cells after 48 hrs by Annexin-V-FITC/propidium iodide staining-based flow cytometric analysis; format: functional, cell-based
In short: (§3)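 HeLa cells treated for 24 or 48 h, then labelled with annexin-V-FITC and PI. Analysed by flow cytometry with excitation at 488 nm and emission at 525 nm (FITC) and 585 nm (PI). Quadrants scored as live, early apoptotic, late apoptotic or necrotic. Mean ± SEM of four independent experiments.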

HeLa [14] = assay: Antiproliferative activity against human HeLa cells after 2 days by coulter counter analysis; format: functional, cell-based; settings: 48 h
In short: (§4)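 Cells suspended at 300,000–500,000 cells/mL and mixed 1:1 with diluted compound. Incubated at 37 °C for two days, then counted with a Coulter counter. IC50 is the concentration inhibiting proliferation by 50%, as mean ± SE from dose-response curves of at least three independent experiments.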

CCRF-CEM [15] = assay: Antiproliferative activity against human CEM cells after 2 days by coulter counter analysis; format: functional, cell-based; settings: 48 h; in short: as §4
HeLa [16] = assay: Induction of apoptosis in human HeLa cells assessed as caspase-3 activation at 0.25 to 5 uM by flow cytometry; settings: TDE = time-dependent effect
HeLa [17] = assay: Induction of apoptosis in human HeLa cells assessed as accumulation of late apoptotic cells after 48 hrs by Annexin-V-FITC/propidium iodide staining-based flow cytometric analysis; format: functional, cell-based; in short: as §3
HeLa [18] = assay: Induction of cell cycle arrest at G2/M phase in human HeLa cells assessed as disappearance of Cdc25C expression at 0.25 to 5 uM after 48 hrs by Western blot analysis; format: functional, cell-based; in short: as §1
HeLa [19] = assay: Effect on Bax protein expression in human HeLa cells at 0.25 to 0.5 uM after 24 to 48 hrs by Western blot analysis; format: functional, cell-based; in short: as §1
HeLa [20] = assay: Induction of apoptosis in human HeLa cells assessed as loss of mitochondrial membrane potential at 0.25 to 5 uM by JC1 staining-based flow cytometric analysis; format: functional, cell-based; settings: TDE = time-dependent effect
In short: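 After 24 or 48 h treatment, HeLa cells were trypsinized and resuspended in HBSS with JC-1 (1 µM). Incubated 10 min at 37 °C, washed, and read by flow cytometry for red (590 nm) aggregate versus green (530 nm) monomer. Mean ± SEM of three experiments.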

HeLa [21] = assay: Induction of cell cycle arrest at G2/M phase in human HeLa cells assessed as decrease in Cdc2 phosphorylation at Tyr15 at 0.25 to 5 uM after 24 hrs by Western blot analysis; format: functional, cell-based; in short: as §1
HeLa [22] = assay: Induction of apoptosis in human HeLa cells assessed as accumulation of necrotic cells after 24 hrs by Annexin-V-FITC/propidium iodide staining-based flow cytometric analysis; format: functional, cell-based; in short: as §3
LoVo [23] = assay: Antiproliferative activity against doxorubicin-resistant human LoVo cells after 72 hrs by MTT assay; format: functional, cell-based; in short: as §2
HT-29 = assay: Antitumor activity against human HT-29 cells xenografted in BALB/c nude mouse assessed as reduction in tumor growth at 100 mg/kg, ip administered 3 times per week for 1 week; format: functional; design: scale not given: the % may be the effect or the level left; settings: route intraperitoneal
In short: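 HT-29 cells (1 × 10⁷/mL in serum-free RPMI 1640, 0.2 mL) were injected subcutaneously in the back of nude mice. At about 300 mm³ tumours, 18 mice were randomised to vehicle or drug groups. Drug in DMSO was given i.p. at 0.01 mL/g, 100 mg/kg, three times weekly for one week. Tumour volume = (L × W²)/2 by caliper; body weight also recorded; six mice per group.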

Compound: COc1cc(C(=O)c2sc(N3CCCC3)nc2N)cc(OC)c1OC
- Activity (HeLa [1]): Active
- Activity (HeLa [2]): tde
- Ratio IC50 (A549 [3]): 4.3
- IC50 [4]: 1300 nM
- IC50 (CCRF-CEM [5]): 20 nM
- IC50 [6]: 160 nM
- Activity (HeLa [7]): Dose-dependent effect
- Activity (Mus musculus): Toxic
- IC50 (FM3A): 180 nM
- Activity (HeLa [8]): Active
- Activity (HeLa [9]): inactive
- IC50 (A549 [10]): 37 nM
- Ratio IC50 (LoVo [11]): 4.3
- IC50 [12]: 10 nM
- Activity (HeLa [13]): Active
- IC50 (HeLa [14]): 340 nM
- IC50 (CCRF-CEM [15]): 320 nM
- Activity (HeLa [16]): tde
- Activity (HeLa [17]): Active
- Activity (HeLa [18]): Active
- Activity (HeLa [19]): inactive
- Activity (HeLa [20]): tde
- Activity (HeLa [21]): Active
- Activity (HeLa [22]): Dose-dependent effect
- IC50 (LoVo [23]): 430 nM
- Activity (HT-29): 58%
